# Published values collected from several papers.
# DRD3: D(3) dopamine receptor (DRD3, Homo sapiens, UniProt P35462)
# PDE10A: cAMP and cAMP-inhibited cGMP 3',5'-cyclic phosphodiesterase 10A (PDE10A, Homo sapiens, UniProt Q9Y233)
# SLC6A3: Sodium-dependent dopamine transporter (SLC6A3, Homo sapiens, UniProt Q01959)
Structure (SMILES),target,test,test system,conditions,measurement,value
Cc1[nH]c(C)c(S(=O)(=O)Nc2cc(Cl)cc(C(F)(F)F)c2)c1C(=O)N1CCC(F)(F)C1,DRD3,"β-arrestin recruitment, agonist",,90 min,Emax,101%
c1ccc(-c2cccc(Cc3ccnc4cc(C5COC5)ccc34)c2)cc1,PDE10A,"enzyme activity, inhibitor, FP",,0.1 µM,inhibition,3%
Cc1ccc(NS(=O)(=O)c2c(C)[nH]c(C)c2C(=O)N2CCC(F)(F)C2)cc1Cl,DRD3,"β-arrestin recruitment, agonist",,90 min,Emax,95%
N#C[C@@]12C[C@@H]1[C@@H](n1cnc3c(Nc4ccc(Cl)c(Cl)c4)nc(I)nc31)[C@H](O)[C@@H]2O,SLC6A3,"ligand displacement, radioligand",,10 µM,inhibition,-9%
COc1ccc2oc(-c3ccc4nc(N)oc4c3)c/c(=N\c3ccccc3NC(=O)CCN)c2c1,"Activated CDC42 kinase 1 (TNK2, Homo sapiens, UniProt Q07912)",binding,,1 µM,remaining binding,100%
CCCCC(=O)Nc1ccc(-c2ccc3ncn(CCC)c(=O)c3c2)cn1,"Dual specificity protein kinase CLK4 (CLK4, Homo sapiens, UniProt Q9HAZ1)","binding, competition with immobilised ligand",,0.5 µM,remaining binding,86%
C1=C/COCc2cc(ccc2OCCN2CCCC2)Nc2nccc(n2)-c2cccc(c2)COC/1,"Serine/threonine-protein kinase D1 (PRKD1, Homo sapiens, UniProt Q15139)",binding,,0.1 µM,remaining binding,100%
N#C[C@@]12C[C@@H]1[C@@H](n1cnc3c(Nc4ccccc4)nc(C#Cc4ccc(Cl)s4)nc31)[C@H](O)[C@@H]2O,SLC6A3,"ligand displacement, radioligand",,10 µM,inhibition,74%
COc1ccc(C(=O)c2ncnc3cc(OC)c(OC)cc23)cc1,PDE10A,"enzyme activity, inhibitor, FP",,0.1 µM,inhibition,39%
Cc1[nH]c(C)c(S(=O)(=O)Nc2ccc(Cl)c(C(F)(F)F)c2)c1C(=O)N1CCCC1,DRD3,"β-arrestin recruitment, agonist",,90 min,Emax,88%
COc1ccc2c(Cc3ccc(OC)c(OC)c3)ccnc2c1,PDE10A,"enzyme activity, inhibitor, FP",,0.1 µM,inhibition,33%
Cc1[nH]cc(S(=O)(=O)Nc2ccc(C(F)(F)F)c(Cl)c2)c1C(=O)N(C)C,DRD3,"β-arrestin recruitment, agonist",,90 min,Emax,83%
COc1ccc2nccc(Cc3cccc(-c4ccc(C(=O)O)cc4)c3)c2c1,PDE10A,"enzyme activity, inhibitor, FP",,0.1 µM,inhibition,11%
Cc1ccc(NS(=O)(=O)c2c(C)[nH]c(C)c2C(=O)N2CCC2)cc1Cl,DRD3,"β-arrestin recruitment, agonist",,90 min,Emax,96%
c1ccc(-c2cccc(Cc3ccnc4ccccc34)c2)cc1,PDE10A,"enzyme activity, inhibitor, FP",,0.1 µM,inhibition,0%
N#CC[C@@]12C[C@@H]1[C@@H](n1cnc3c(NCCCCCc4ccccc4)nc(I)nc31)[C@H](O)[C@@H]2O,SLC6A3,"ligand displacement, radioligand",,10 µM,inhibition,23%
Cc1[nH]c(C)c(S(=O)(=O)Nc2ccc(Cl)c(Cl)c2Cl)c1C(=O)N1CCC(F)(F)C1,DRD3,"β-arrestin recruitment, agonist",,90 min,Emax,92%
N#CC[C@@]12C[C@@H]1[C@@H](n1cnc3c(Nc4ccccc4)nc(C#Cc4ccc(Cl)s4)nc31)[C@H](O)[C@@H]2O,SLC6A3,"ligand displacement, radioligand",,10 µM,inhibition,18%
Cc1[nH]c(C)c(S(=O)(=O)Nc2ccc(C(F)(F)F)c(Cl)c2)c1C(=O)N1CCCC1,DRD3,"β-arrestin recruitment, agonist",,90 min,Emax,92%
CNC(=O)[C@@]12C[C@@H]1[C@@H](n1cnc3c(Nc4ccccc4)nc(C#Cc4ccc(Cl)s4)nc31)[C@H](O)[C@@H]2O,SLC6A3,"ligand displacement, radioligand",,10 µM,inhibition,84%
COc1ccc2ccnc(Cc3cccc(-c4ccccc4)c3)c2c1,PDE10A,"enzyme activity, inhibitor, FP",,0.1 µM,inhibition,5%
CCOC(=O)[C@@]12C[C@@H]1[C@@H](n1cnc3c(NCCCCCCc4ccccc4)nc(I)nc31)[C@H](O)[C@@H]2O,SLC6A3,"ligand displacement, radioligand",,10 µM,inhibition,73%
Cc1[nH]c(C)c(S(=O)(=O)Nc2ccc(C(F)(F)F)c(Cl)c2)c1C(=O)NCC(F)(F)F,DRD3,"β-arrestin recruitment, agonist",,90 min,Emax,98%
COc1ccc2c(Cc3ccc(OC)c(OC)c3)nccc2c1,PDE10A,"enzyme activity, inhibitor, FP",,0.1 µM,inhibition,25%
CCOC(=O)C12CC1C(n1ccc3c(NCCCc4ccccc4)nc(C#Cc4ccc(Cl)s4)nc31)C(O)C2O (stereo not drawn),SLC6A3,"ligand displacement, radioligand",,10 µM,inhibition,61%
COc1cc2ncnc(Cc3cccc(-c4ccc(CO)cc4)c3)c2cc1OC,PDE10A,"enzyme activity, inhibitor, FP",,0.1 µM,inhibition,66%
CCOC(=O)[C@@]12C[C@@H]1[C@@H](n1cnc3c(NCCCCCc4ccccc4)nc(C#Cc4ccc(Cl)s4)nc31)[C@H](O)[C@@H]2O,SLC6A3,"transporter uptake, inhibitor, radiometric",HEK293,10 µM,inhibition,< 5%
